Assay results from PMC12123421 (Journal of medicinal chemistry, 2022).
“Also recorded” adds a separate entry of the source.

Tests used:
[1] = Cytotoxic effect on oral epithelial cells; format: cell-based, human; details: human, OKF6/hTERT immortalized oral keratinocyte cells
[2] = tested on: HEK-293; experiment: Mammalian cytotoxicity assay; format: cell-based, human; details: for concentration up to which no toxicity was exhibited (HEK-293): range 0–62.6 μg/mL, 24 h; for non-toxic concentration as fold of bactericidal concentration (HEK-293): vs bactericidal concentration against P. gingivalis
Method in brief: (§1)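 Cells counted at about 80% confluence and seeded in 96-well plates: 10,000 cells/well for HEK-293, 3,000 cells/well for BEAS-2B and HepG2. Adhered 16 h at 37 °C, 5% CO2. Fresh medium with test compound at 0–62.6 μg/mL (from 1000× stocks) or 0.1% DMSO added, 24 h. Resazurin added 6 h; fluorescence read at 560/590 nm. Survival expressed relative to DMSO wells after medium-only blank subtraction.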

[3] = tested on: BEAS-2B; experiment: Mammalian cytotoxicity assay; format: cell-based, human; details: for concentration up to which no toxicity was observed (BEAS-2B): range 0–62.6 μg/mL, 24 h; for non-toxic concentration as fold of bactericidal concentration (BEAS-2B): vs bactericidal concentration against P. gingivalis
Method in brief: as §1

[4] = tested on: HepG2; experiment: Mammalian cytotoxicity assay; format: cell-based; details: for concentration up to which no toxicity was exhibited (HepG2): range 0–62.6 μg/mL, 24 h; for non-toxic concentration as fold of bactericidal concentration (HepG2): vs bactericidal concentration against P. gingivalis
Method in brief: as §1

[5] = tested on: P. gingivalis ATCC 33277; experiment: Percent growth inhibition of planktonic P. gingivalis, colorimetric WST-1 assay; format: cell-based, Porphyromonas gingivalis; details: for P. gingivalis growth inhibition: 2.5 h after addition of WST-1; for inhibition at 100 µM / inhibition at 10 µM: Porphyromonas gingivalis, ATCC33277, read-out: P. gingivalis growth inhibition
[6] = tested on: P. gingivalis ATCC 33277; experiment: Colony forming unit; format: cell-based, Porphyromonas gingivalis; details: 24 h exposure, CFUs counted after 5 days
Method in brief: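 P. gingivalis ATCC 33277 at 1 × 10^8 cells/well, grown exponentially in supplemented BHI under anaerobic conditions in 96-well plates. Exposed 24 h to test compound in DMSO at 1, 10 or 100 μM. Negative controls were medium or DMSO; positive controls were tetracycline 2.81 μM and zafirlukast 25 and 50 μM. Cultures diluted 1:400, spread on blood agar, and CFUs counted after 5 days anaerobic.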

[7] = tested on: immortalized oral keratinocyte (OKF6) cells; experiment: Cytotoxic effect on oral epithelial cells; format: cell-based, human; details: 24 h, microscopy
[8] = tested on: P. gingivalis ATCC 33277 biofilm; experiment: Inhibition of mono-species biofilm growth, safranin staining; format: cell-based, Porphyromonas gingivalis; details: at all concentrations tested (10, 25, 50, and 100 μM), 48 h
Method in brief: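 P. gingivalis ATCC 33277 at 1 × 10^8 bacteria/well, grown logarithmically in supplemented BHI in 96-well plates. Exposed to test compound in DMSO (10, 25, 50, 100 μM) for 48 h, anaerobic, gentle shaking. Negative controls were medium or DMSO; positive controls were tetracycline 2.81 μM and zafirlukast 50 μM. Medium removed, biofilm washed three times with PBS, stained with 0.1% safranin, and percentage biofilm growth determined.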

[9] = tested on: murine red blood cells (mRBCs); experiment: Hemolytic activity against murine red blood cells; format: cell-based; details: at concentrations up to 27 μg/mL, data not shown
[10] = tested on: F. nucleatum ATCC 25586; experiment: Percent growth inhibition, colorimetric WST-1 assay; format: cell-based, Fusobacterium nucleatum; details: 24 h, 30 min after addition of WST-1
Method in brief: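 F. nucleatum was grown in supplemented BHI to log phase (3–4 h after subculture), then seeded at 10^8 cells/well in 90 μL. It was exposed anaerobically to test compound in DMSO (1, 10, 100 μM) for 24 h. WST-1 reagent was added, and absorbance was read at 405 nm (reference 600 nm). % inhibition = 100 × [OD(control) − OD(treated)]/OD(control).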

[11] = at all concentrations tested (1, 10, and 100 μM)

| Compound | concentration up to which no toxicity was exhibited (HEK-293) [2] | concentration up to which no toxicity was observed (BEAS-2B) [3] | concentration up to which no toxicity was exhibited (HepG2) [4] | P. gingivalis growth inhibition ([5]; 100 μM, 24 h) | inhibition at 100 µM [5] [%] | P. gingivalis growth inhibition ([5]; 10 μM, 24 h) | growth inhibition by CFU assay (bactericidal activity) ([6]; 10 μM) | P. gingivalis growth inhibition ([5]; 1 μM, 24 h) | also measured |
| --- | --- | --- | --- | --- | --- | --- | --- | --- | --- |
| COc1cc(C(=O)NS(=O)(=O)c2ccccc2C)ccc1Cc1cn(C)c2ccc(NC(=O)OC3CCCC3)cc12 [ZAF, zafirlukast, reference compound] | up to 31.3 μg/mL | up to 62.6 μg/mL | up to 62.6 μg/mL |  |  |  |  |  | viability at 24 h, 25 µM [1]: 41% |
| COc1ccc(Cc2cn(C)c3ccc([N+](=O)[O-])cc23)cc1C(=O)NS(=O)(=O)c1ccccc1F [Compound 21a] | up to 62.6 μg/mL | up to 62.6 μg/mL | up to 62.6 μg/mL | comparable or superior activity | 61 to 73 |  |  |  | non-toxic concentration as fold of bactericidal concentration (HEK-293) [2]: 11- to 13 fold; non-toxic concentration as fold of bactericidal concentration (BEAS-2B) [3]: 11- to 13 fold; non-toxic concentration as fold of bactericidal concentration (HepG2) [4]: 11- to 13 fold |
| COc1ccc(Cc2cn(C)c3ccc([N+](=O)[O-])cc23)cc1C(=O)NS(=O)(=O)c1ccccc1Br [Compound 21c] | up to 62.6 μg/mL | up to 31.3 μg/mL | up to 62.6 μg/mL | comparable or superior activity | 61 to 73 |  |  |  | growth inhibition by CFU assay (bactericidal activity) ([6]; 10 μM, 10 µM): bactericidal; viability at 24 h, 10 µM [1]: 9 to 63%; viability at 24 h, 100 µM [1]: 5 to 23%; cytotoxicity to OKF6 cells by cell morphology and density ([7]; 10 μM): low toxicity; cytotoxicity to OKF6 cells by cell morphology and density ([7]; 100 μM): slight increase in cytotoxicity; non-toxic concentration as fold of bactericidal concentration (HEK-293) [2]: 11- to 13 fold; non-toxic concentration as fold of bactericidal concentration (BEAS-2B) [3]: 6 fold; non-toxic concentration as fold of bactericidal concentration (HepG2) [4]: 11- to 13 fold |
| COc1ccc(Cc2cn(C)c3ccc([N+](=O)[O-])cc23)cc1C(=O)NS(=O)(=O)c1ccccc1Cl [Compound 21b] | up to 62.6 μg/mL | up to 31.3 μg/mL | up to 62.6 μg/mL | comparable or superior activity | 61 to 73 |  |  |  | growth inhibition by CFU assay (bactericidal activity) ([6]; 10 μM, 10 µM): bactericidal; viability at 24 h, 10 µM [1]: 9 to 63%; viability at 24 h, 100 µM [1]: 5 to 23%; cytotoxicity to OKF6 cells by cell morphology and density ([7]; 100 μM): slight increase in cytotoxicity; non-toxic concentration as fold of bactericidal concentration (HEK-293) [2]: 11- to 13 fold; non-toxic concentration as fold of bactericidal concentration (BEAS-2B) [3]: 6 fold; non-toxic concentration as fold of bactericidal concentration (HepG2) [4]: 11- to 13 fold |
| COc1ccc(Cc2cn(C)c3ccc([N+](=O)[O-])cc23)cc1C(=O)NS(=O)(=O)c1ccc([N+](=O)[O-])cc1 [Compound 21g] |  |  |  | comparable or superior activity |  | comparable or superior activity | bactericidal |  | biofilm growth [8]: at least 86% |
| C[C@@H]1[C@H](O)[C@@H](C)/C=C/C=C/C=C/C=C/C=C/C=C/C=C/[C@H](O[C@@H]2O[C@H](C)[C@@H](O)[C@H](N)[C@@H]2O)C[C@@H]2O[C@](O)(C[C@@H](O)C[C@@H](O)[C@H](O)CC[C@@H](O)C[C@@H](O)CC(=O)O[C@H]1C)C[C@H](O)[C@H]2C(=O)O [amphotericin B] |  |  |  |  |  |  |  |  | hemolytic activity [9]: 0% |
| CCn1cc(Cc2ccc(OC)c(C(=O)NS(=O)(=O)c3ccc([N+](=O)[O-])cc3)c2)c2cc([N+](=O)[O-])ccc21 [Compound 22g] |  |  |  | comparable or superior activity |  | comparable or superior activity | not bactericidal |  |  |
| CCCn1cc(Cc2ccc(OC)c(C(=O)NS(=O)(=O)c3ccccc3F)c2)c2cc([N+](=O)[O-])ccc21 [Compound 23a] |  |  |  |  |  |  |  | little to no activity |  |
| COc1ccc(Cc2cn(CC(C)C)c3ccc([N+](=O)[O-])cc23)cc1C(=O)NS(=O)(=O)c1ccc([N+](=O)[O-])cc1 [Compound 25g] |  |  |  | comparable or superior activity | 61 to 73 |  | not bactericidal |  |  |
| CCCCn1cc(Cc2ccc(OC)c(C(=O)NS(=O)(=O)c3ccccc3F)c2)c2cc([N+](=O)[O-])ccc21 [Compound 24a] |  |  |  |  |  |  |  | little to no activity |  |
| CCCn1cc(Cc2ccc(OC)c(C(=O)NS(=O)(=O)c3ccc([N+](=O)[O-])cc3)c2)c2cc([N+](=O)[O-])ccc21 [Compound 23g] |  |  |  | comparable or superior activity |  | comparable or superior activity | not bactericidal | comparable or superior activity | inhibition at 10 µM [5]: 77 to 90%; P. gingivalis growth inhibition [5, 11]: 60–90% |
| CCCCn1cc(Cc2ccc(OC)c(C(=O)NS(=O)(=O)c3ccc([N+](=O)[O-])cc3)c2)c2cc([N+](=O)[O-])ccc21 [Compound 24g] |  |  |  | comparable or superior activity |  | comparable or superior activity |  | comparable or superior activity | inhibition at 10 µM [5]: 77 to 90%; P. gingivalis growth inhibition [5, 11]: 69–90%; growth inhibition by CFU assay (bactericidal activity) ([6]; 100 μM): bactericidal activity; viability at 24 h, 10 µM [1]: 9 to 63%; viability at 24 h, 100 µM [1]: 5 to 23%; cytotoxicity to OKF6 cells by cell morphology and density ([7]; 10 μM): low toxicity; also recorded: little to no cytotoxicity; cytotoxicity to OKF6 cells by cell morphology and density ([7]; 100 μM): slight decrease in cell density |
| COc1ccc(Cc2cn(C)c3ccc([N+](=O)[O-])cc23)cc1C(=O)NS(=O)(=O)c1c(F)cccc1F [Compound 21d] |  |  |  | comparable or superior activity | 61 to 73 |  | not bactericidal |  | growth inhibition against F. nucleatum ([10]; 1 μM): no activity; growth inhibition against F. nucleatum ([10]; 10 μM): no activity |
